Assays:
Trypanosoma cruzi [1] = experiment: Antitrypanosomal activity against epimastigotes of Trypanosoma cruzi Y assessed as parasite growth inhibition after 5 days by spectrophotometric analysis; type: functional, organism-based; settings: for IC50: Trypanosoma cruzi, Y, 120 h
Outline: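 Stationary-phase epimastigotes (10-day culture, 28 °C) diluted in LIT medium with 10% fetal calf serum to 2.0 x 10^6 parasites/mL. Compounds dissolved in DMSO (final ≤1.0%), 0.25–180.0 µM, incubated 28 °C for 5 days. Growth read at A580 versus day 0 and untreated controls as percent growth inhibition. Triplicates; IC50 by sigmoid dose–response fit, at least five concentrations.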

[2] = Cytotoxicity against human FN1 fibroblasts after 24 hrs by MTT assay
Outline: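 Human FN1 fibroblasts kept in RPMI 1640 with 10% FBS at 37 °C, 5% CO2. Plated in triplicate at 1 x 10^4 cells/well, incubated overnight, then treated 24 h with 12.5–200 µM. MTT at 5 mg/mL for 2 h, formazan dissolved in 0.1 N HCl in isopropanol, absorbance at 540 nm, IC50 determined.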

[3] = Selectivity index, ratio of IC50 for human FN1 fibroblasts to IC50 for epimastigotes of Trypanosoma cruzi Y
Outline: (§1)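 Selectivity index taken as IC50 in the mammalian cell line (J774 or FN1) divided by IC50 against Y-strain epimastigotes.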

J774 = experiment: Cytotoxicity against mouse J774 cells after 48 hrs by MTT assay; type: cell-based; settings: J774, 48 h
Outline: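 J774 murine macrophages in RPMI 1640 with 10% FBS, 37 °C, 5% CO2. Seeded at 1.0 x 10^4 cells/well in RPMI 1640 with 5% heat-inactivated fetal calf serum, attached 24 h. Exposed 48 h to 0.8–400.0 µM. MTT at 0.4 mg/mL final for 3 h at 37 °C, formazan in DMSO, A595. IC50 is the mean of six experiments, sigmoid fit, at least five concentrations.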

Trypanosoma cruzi [4] = experiment: Ratio of nifurtimox IC50 to compound IC50 for epimastigotes of Trypanosoma cruzi Y; type: functional
[5] = Selectivity index, ratio of IC50 for mouse J774 cells to IC50 for epimastigotes of Trypanosoma cruzi Y; type: toxicity, cell-based; settings: read-out: Ratio IC50; outline: as §1

| SMILES | IC50 (Trypanosoma cruzi [1]) | log(1/C) (Trypanosoma cruzi [1]) | IC50 [2] | Ratio IC50 [3] | IC50 (J774) | Ratio IC50 (Trypanosoma cruzi [4]) | selectivity ratio [5] |
| --- | --- | --- | --- | --- | --- | --- | --- |
| CC(=O)N1N=C(c2ccc(Br)cc2)OC1c1ccc([N+](=O)[O-])o1 (centres undefined) | 9.59 µM | 5.01 |  |  |  |  |  |
| CC(=O)N1N=C(c2ccc(I)cc2)OC1c1ccc([N+](=O)[O-])o1 (centres undefined) | 11.5 µM | 4.93 |  |  |  |  |  |
| N#Cc1ccc(C(=O)N/N=C/c2ccc([N+](=O)[O-])o2)cc1 | 12.5 µM | 4.9 |  |  |  |  |  |
| CC(=O)N1N=C(c2ccccc2)OC1c1ccc([N+](=O)[O-])o1 (centres undefined) | 10.2 µM | 4.99 |  |  |  |  |  |
| CC(=O)N1N=C(c2ccc(C)cc2)OC1c1ccc([N+](=O)[O-])o1 (centres undefined) | 9.84 µM | 5.01 |  |  |  |  |  |
| CC(=O)N1N=C(c2ccc(C#N)cc2)OC1c1ccc([N+](=O)[O-])o1 (centres undefined) | 13.4 µM | 4.87 |  |  |  |  |  |
| COc1ccc(C2=NN(C(C)=O)C(c3ccc([N+](=O)[O-])o3)O2)cc1 (centres undefined) | 9.26 µM | 5.03 |  |  |  |  |  |
| CC(=O)N1N=C(c2ccc(Cl)cc2)OC1c1ccc([N+](=O)[O-])o1 (centres undefined) | 11.5 µM | 4.94 | > 200 µM | >17 | > 400 µM |  | > 34 |
| CC(=O)N1N=C(c2ccc([N+](=O)[O-])cc2)OC1c1ccc([N+](=O)[O-])o1 (centres undefined) | 13.9 µM | 4.85 | > 200 µM | >14 | 114 µM |  | 8.21 |
| CC(=O)N1N=C(c2ccc(C(F)(F)F)cc2)OC1c1ccc([N+](=O)[O-])o1 (centres undefined) | 11.1 µM | 4.95 |  |  |  |  |  |
| O=C(N/N=C/c1ccc([N+](=O)[O-])o1)c1ccc([N+](=O)[O-])cc1 | 9.45 µM | 5.02 | 178 µM | 18.83 | 79.1 µM |  | 8.37 |
| O=C(Cn1ccnc1[N+](=O)[O-])NCc1ccccc1 [BENZNIDAZOLE] | 22.7 µM |  | > 200 µM | >9 | > 400 µM |  | > 18 |
| CC1CS(=O)(=O)CCN1/N=C/c1ccc([N+](=O)[O-])o1 (centres undefined) [NIFURTIMOX] |  |  | > 200 µM | >53 | 280 µM |  | 74.2 |

The next lines start with results.

| IC50 (Trypanosoma cruzi [1]) | SMILES | log(1/C) (Trypanosoma cruzi [1]) | IC50 [2] | Ratio IC50 [3] | IC50 (J774) | Ratio IC50 (Trypanosoma cruzi [4]) | selectivity ratio [5] |
| --- | --- | --- | --- | --- | --- | --- | --- |
| 1.05 µM | CCCCc1ccc(C(=O)N/N=C/c2ccc([N+](=O)[O-])o2)cc1 | 5.98 | 98 µM | 93.33 | 28.1 µM | 3 | 26.7 |
| 3.74 µM | O=C(N/N=C/c1ccc([N+](=O)[O-])o1)c1ccc(Br)cc1 | 5.42 |  |  |  |  |  |
| 3.21 µM | O=C(N/N=C/c1ccc([N+](=O)[O-])o1)c1ccc(I)cc1 | 5.49 |  |  |  |  |  |
| 8.27 µM | CCCCc1ccc(C2=NN(C(C)=O)C(c3ccc([N+](=O)[O-])o3)O2)cc1 (centres undefined) | 5.08 | 186 µM | 22.49 | > 400 µM |  | > 48 |
| 4.44 µM | O=C(N/N=C/c1ccc([N+](=O)[O-])o1)c1ccccc1 | 5.35 |  |  |  |  |  |
| 4.03 µM | O=C(N/N=C/c1ccc([N+](=O)[O-])o1)c1ccc(Cl)cc1 | 5.39 | > 200 µM | >49.63 | 57.1 µM |  | 14.2 |
| 3.94 µM | COc1ccc(C(=O)N/N=C/c2ccc([N+](=O)[O-])o2)cc1 | 5.4 |  |  |  |  |  |
| 3.71 µM | Cc1ccc(C(=O)N/N=C/c2ccc([N+](=O)[O-])o2)cc1 | 5.43 |  |  |  |  |  |
| 4.42 µM | O=C(N/N=C/c1ccc([N+](=O)[O-])o1)c1ccc(C(F)(F)F)cc1 | 5.35 |  |  |  |  |  |

— ChEMBL document CHEMBL2413043, “5-Nitro-2-furfuriliden derivatives as potential anti-Trypanosoma cruzi agents: design, synthesis, bioactivity evaluation, cytotoxicity and exploratory data analysis” (Bioorg Med Chem, 2013)
